Screening data (PubChem BioAssay)
HIF activator – HIF pathway transcriptional activation; U2OS HRE-luciferase reporter, luminescence; normalized: DMSO 0%, desferrioxamine 100%; activation, % at 7.5 µM (by protocol); 0.32% of 300,000 active;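 active = mean activation of at least 10% of the iron chelator positive control signal, with at least half of replicates also reaching 10%; inconclusive = mean and replicate majority disagree about reaching 10%; inactive = mean and most replicates under 10%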
AI-2 QS mod – Vibrio harveyi AI-2 quorum sensing modulation. Vibrio harveyi JMH597 AI-2 luminescence/OD600 ratio, 9 h; hits give low values; strain lacks LuxN and CqsS sensors; 0 = neutral-control median. activity change, % at 7.5 µM. 0.4% of 300,000 active. AID 2094; in the data active = activity change below about -75%, passing the limit was not always enough; inconclusive = no clear call, values can overlap the other calls;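 also: luminescence divided by OD600 gain over 9 h not by final OD600 alone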
ARNT-TACC3 inh – disruptors of human ARNT/TACC3 interaction. 0.66% of 390,000 active. AlphaScreen His-ARNT PAS-B/GST-TACC3 binding, luminescence; TACC3 fragment carries E629A point mutation. Q9Y6A5. inhibition, % at 9.99 µM;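 active = mean inhibition of replicates at least 50% and at least half of replicates each reaching 50%; inconclusive = half or more replicates reach 50% but mean below 50%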
T cruzi repl – blocks replication of Trypanosoma cruzi; T. cruzi beta-gal in NIH3T3, luminescence, 90 h; AID 1885; 1.4% of 300,000 active; inhibition, % (no concentration beside the values);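 active = mean inhibition across valid replicates above about 55%, limit read from the data; inconclusive = mean below that limit but half or more replicates reach it; inactive = mean below it, under half of replicates reach it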;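 also: signal also drops with host cell toxicity which is not excluded here; higher percent means less beta-gal luminescence so fewer parasites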
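Assay system: NIH/3T3 fibroblasts plus reporter T. cruzi. Amount: NIH/3T3 cells, 5,000 per well. Buffer or medium: DMEM, 2% fetal bovine serum. Doses: compound pinned at 50 nL/well, DMSO. Schedule: ≥90 h infection period, 3 h prior cell attachment. Signal: luminescent β-galactosidase signal after 60 min lysis. Read-out: parasite load inhibition, %.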
Hits are given with their value; i = inactive; ? = inconclusive; nt = not tested or not shown. An excerpt weighted towards active compounds, which were near 2% of everything screened.

SMILES	HIF activator	AI-2 QS mod	ARNT-TACC3 inh	T cruzi repl
CCN1CCN(c2ccc(S(=O)(=O)N3CCCCC3)cc2NC(=O)c2ccccc2)CC1	i	i	i	i
O=C1[C@@H]2Cc3c([nH]c4ccccc34)C(c3ccccc3)N2C(=O)CN1C1CCN(Cc2ccccc2)CC1 (stereo not given in full)	i	i	i	?
COc1ccc(Cl)cc1C(=O)C1CCCN(Cc2cnc(N3CCOCC3)s2)C1 (stereo not given)	i	i	i	72
COCc1ccc(CN2CCc3c([nH]c4ccccc34)C2C(C)(C)C)o1 (stereo not given)	i	i	45	i
CN1CCN(Cc2cc(COCc3ccccc3)c3cccnc3c2O)CC1	221	i	i	77
COCCNC(=O)C[C@@H]1C[C@@H]2c3cc(NC(=O)CC4CC4)ccc3O[C@@H]2[C@H](CO)O1	nt	nt	i	nt
COCCCNC(=S)N/N=C/c1ccc(O)cc1	i	i	nt	i
CCC(=O)NC(c1cccc([N+](=O)[O-])c1)c1c(O)ccc2ccccc12 (stereo not given)	i	i	nt	i
Cc1ccc(CCC(=O)Nc2ccc(N(C)C)cc2)o1	i	nt	i	i
CC(=O)Nc1nc(S(=O)(=O)c2ccc(C)cc2)c(Cl)s1	i	i	i	i
COc1ccc(C2=Nn3c([n+](C)c4ccccc43)SC2)cc1	i	i	i	70
COc1ccc2nc(C)cc(Nc3ccc(N4CCOCC4)cc3)c2c1	i	i	i	61
C[C@@H]1CN([C@H](C)CO)C(=O)c2cc(N(C)C)ccc2O[C@@H]1CN(C)C(=O)Nc1ccc(F)cc1	nt	nt	i	nt
CCN(CC)CCNc1cc(C)nc2c1C(=O)C(=O)C=C2N1CCCCC1	42	i	i	60
CCOc1ccccc1N(CC(=O)N/N=C/c1cc(Br)ccc1OC)S(C)(=O)=O	26	i	i	i
CCn1c(N2CCN(S(=O)(=O)c3ccc(Cl)cc3)CC2)nc2ccccc21	i	i	i	87.5
COC(=O)c1c(CC[C@@H](CO)NC(=O)N[C@H](Cc2ccccc2)Cn2cc(-c3ccccn3)nn2)oc(C(C)=O)c1C(=O)OC	nt	nt	22	nt
O=C(CCc1ccccc1)Nc1nnc(-c2cccs2)o1	i	?	i	i
CCOC(=O)/C(=C\C=C1/Sc2cc(OCC)c(OCC)cc2N1CC)C(C)=O	i	i	51	i
Cc1nc(N2CCCCC2)c2c(C)c(C(=O)Nc3cccc(C(F)(F)F)c3)sc2n1	i	i	i	65
Nc1nc(CCl)nc(Nc2cccc3ccccc23)n1	i	i	nt	70
COc1cc(C(=O)Oc2ccccc2/C=N/NC(=O)c2ccc(C)cc2)cc(OC)c1OC	9.6	i	i	i
Cc1nc(C)c(C(=O)N/N=C/c2cc(Br)ccc2O)s1	29	i	i	i
CCOC(=O)/C(=C/C=C1\Sc2cc(OCC)c(OCC)cc2N1CC)C(C)=O	i	i	51	i
C[C@@H]1CN([C@@H](C)CO)C(=O)c2cc(-c3cccc(F)c3)cnc2O[C@@H]1CN(C)C(=O)c1ccccn1	nt	nt	i	nt
SMILES	HIF activator	AI-2 QS mod	ARNT-TACC3 inh	T cruzi repl
C[C@@H]1CN([C@H](C)CO)C(=O)c2cc(NS(=O)(=O)c3ccccc3)ccc2O[C@H]1CN(C)Cc1ccncc1	nt	nt	i	nt
CCOc1ccccc1C1c2[nH]c3ccccc3c2C[C@H]2C(=O)N(C3CCN(Cc4ccccc4)CC3)CC(=O)N12 (stereo not given in full)	i	i	i	62
CCc1nc(N2CCN(C(=O)c3ccco3)CC2)c2c3c(sc2n1)CCCC3	499	i	i	i
O=C(N/N=C/c1ccc(O)cc1O)C(=O)N/N=C/c1ccc(O)cc1O	i	-85.8	i	i
COCc1cc(CN2CCCC(C(=O)Nc3cccc(-n4cnnn4)c3)C2)ccc1OC (stereo not given)	i	i	i	70
CCN1CCN(c2ccc(S(=O)(=O)N3CCCCC3)cc2NC(=O)c2ccc(C)o2)CC1	i	i	i	55
Cc1ccc(C#CC[N+]2(CC#Cc3ccc(C)cc3)CCCCC2)cc1	i	i	i	74.3
CN(C)CCN1C(=O)c2cccc3cc([N+](=O)[O-])cc(c23)C1=O	nt	nt	i	nt
CCOC(=O)C1=C(N)Oc2cc(O)ccc2C1c1ccc([N+](=O)[O-])cc1 (stereo not given)	i	i	i	57
CC(Oc1ccc(Br)cc1)C(=O)NNC(=O)CCN1CCN(c2ccccc2)CC1 (stereo not given)	i	-92	i	i
CCOC(=O)/C(=N\Nc1cccc(C(F)(F)F)c1)N(CCOC)CCOC	i	i	nt	i
FC(F)(F)c1cccc(Nc2nc(N3CCCC3)nc(N3CCCC3)n2)c1	i	i	i	i
O=C(Cc1ccncc1)Nc1ccc2c(c1)[C@H]1C[C@@H](CC(=O)N3CCc4ccccc4C3)O[C@H](CO)[C@H]1O2	nt	nt	i	nt
CO[C@H]1CN(C)C(=O)c2cc(NS(C)(=O)=O)ccc2OC[C@@H](C)N(CCC(F)(F)F)C[C@@H]1C	nt	nt	i	nt
COc1ccc(NC(=O)Nc2ccc3c(c2)CC(=O)N([C@H](C)CO)C[C@H](C)[C@H](CN(C)Cc2ccccc2)O3)cc1	nt	nt	i	nt
C[C@H](CO)N1C[C@H](C)[C@H](CN(C)S(=O)(=O)c2ccccc2)Oc2ccc(NS(=O)(=O)c3ccccc3)cc2C1=O	nt	nt	i	nt
CCOC(=O)c1ccc(NC(=O)C(C)N2C(=O)c3ccccc3C2=O)cc1 (stereo not given)	i	i	i	i
CCCN1C[C@H](C)[C@@H](OC)CN(C)C(=O)c2ccc(NS(=O)(=O)c3cn(C)cn3)cc2OC[C@H]1C	nt	nt	i	nt
O=[N+]([O-])c1cc(-c2nnc(Nc3ccccc3)c3ccccc23)ccc1N1CCOCC1	i	i	i	57.2
COc1cnc(-c2ccccn2)nc1Oc1ccccc1	i	i	82	i
COCc1cc(C)nc(OCC(=O)N/N=C/c2ccc(O)cc2O)c1C#N	i	i	72.6	i
N#Cc1nc(-c2ccc(F)cc2)oc1NCc1ccco1	i	i	i	i
Cc1ccc(C(=O)N/C(=C\c2ccco2)C(=O)NCCCn2ccnc2)cc1C	i	i	77	i
CO[C@@H]1CN(C)C(=O)c2ccc(NC(=O)Nc3ccc4c(c3)OCO4)cc2OC[C@@H](C)N(C)C[C@H]1C	nt	nt	i	nt
O=C(C[C@H]1C=C[C@@H](NC(=O)Nc2ccccc2F)[C@@H](CO)O1)NCc1ccc(F)cc1	nt	nt	i	nt
C[C@@H]1CCCCO[C@@H](CN(C)C(=O)c2ccncc2)[C@@H](C)CN([C@H](C)CO)C(=O)c2cc(NS(C)(=O)=O)ccc2O1	nt	nt	i	nt
COCCNC(=S)N(CCO)Cc1cc2cc3c(cc2[nH]c1=O)OCCO3	i	i	48.7	i
CC(C)Nc1cc(C(F)(F)F)nc(-c2ccccn2)n1	i	i	i	i
